NPY2 pot ag: potentiates or activates human NPY-Y2 receptor; cells expressing NPY-Y2, potentiator/agonist read-out; 0.45% of 220,000 active; AID 1359; P49146; activation, % at 3.6 µM; in the data active means activation above about 27%;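 further: cells stimulated with NPY near EC25 plus isoproterenol at EC100; 0% = vehicle plus submaximal agonist and 100% = vehicle plus saturating agonist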
Target sequence (P49146 whole entry, looked up): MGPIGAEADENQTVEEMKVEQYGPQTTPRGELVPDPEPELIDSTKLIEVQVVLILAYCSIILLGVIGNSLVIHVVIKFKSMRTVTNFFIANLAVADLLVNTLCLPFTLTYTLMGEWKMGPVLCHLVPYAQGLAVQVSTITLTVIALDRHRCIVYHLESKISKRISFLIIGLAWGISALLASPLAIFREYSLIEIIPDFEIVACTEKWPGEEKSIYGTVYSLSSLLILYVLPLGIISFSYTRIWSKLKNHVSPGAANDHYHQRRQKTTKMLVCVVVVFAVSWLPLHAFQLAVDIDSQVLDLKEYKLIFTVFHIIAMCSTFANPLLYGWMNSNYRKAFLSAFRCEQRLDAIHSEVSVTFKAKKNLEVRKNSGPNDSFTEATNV
S1P4 antagonist: human S1P4 receptor antagonism. S1P4-expressing cells, antagonist mode, reporter read-out. 0.26% of 220,000 active. AID 1510. inhibition, % at 4.98 µM. O95977; in the data active means inhibition above about 29%;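 further: 0% = wells stimulated with agonist and 100% = vehicle wells without agonist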
NPY-Y1 PAM-ag: potentiates or activates human NPY-Y1 receptor. NPY-Y1 expressing cells, potentiator/agonist activation. activation, % at 3.6 µM. 0.37% of 220,000 active; in the data active means activation above about 33%, passing the limit was not always enough;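 further: cells stimulated with NPY at EC10 then isoproterenol at EC100; 0% = low agonist plus stimulus and 100% = saturating agonist plus stimulus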
S1P4 agonist: agonists of human S1P4 receptor; O95977; S1P4-expressing cell line, agonist reporter assay; activation, % at 4.98 µM; 0.35% of 220,000 active; in the data active means activation above about 11%;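 further: 0% = DMSO vehicle and 100% = reference agonist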
NPY-Y1 antag: blocks the human neuropeptide Y Y1 receptor. P25929. HEK293-CNG Y1 cells, membrane potential fluorescence; NPY at EC95, then isoproterenol. AID 1040. 1% of 200,000 active. inhibition, % at 3.6 µM;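 active means inhibition above the campaign mean inhibition of all tested compounds plus 3 SD, cut at about 20% in these data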;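 further: 0% = DMSO wells given NPY plus isoproterenol and 100% = isoproterenol alone without NPY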
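System: HEK293 cells with Y1 receptor plus CNG channel / Probe or stimulus: NPY 25 nM then isoproterenol 1 µM plus Ro 20-1724 25 µM / Compound: one concentration, 3.6 µM, in 0.4% DMSO / Schedule: compound incubation 1 h at room temperature, readout 45 min post-stimulation / Measured by: membrane potential fluorescence / Read-out: % inhibition of NPY effect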
NPY Y2 blocker: NPY-Y2 (human) receptor antagonism | 0.99% of 140,000 active | inhibition, % at 2.7 µM | P49146 | NPY-Y2 expressing cells, antagonist mode;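 further: 0% = vehicle with agonist challenge and 100% = reference antagonist with challenge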
NPY-Y1 ant conf: human NPY-Y1 antagonism, confirmation; shares compounds with NPY-Y1 antag; HEK293-CNG NPY-Y1, membrane potential fluorescence, cAMP; NPY challenge against isoproterenol-raised cAMP; inhibition, % at 3.6 µM; 21% of 1,200 active; in the data active means inhibition above about 20%;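 further: 0% = vehicle with agonist plus stimulus and 100% = stimulus alone without agonist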
NPY2 antag ctr: human NPY-Y2 antagonism in NPY-Y1 counter-screen; HEK293 NPY-Y2 CNG membrane potential fluorescence; cells given NPY, then isoproterenol; 28% of 1,200 active; inhibition, % at 3.6 µM; shares compounds with NPY-Y1 antag;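 further: 0% = DMSO with agonist challenge and 100% = reference antagonist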
* = called active by the depositor. Shown are actives, neighbours in structure and some others; about 2.4% of the full set was active somewhere. Unless noted, no stated cut-off is given here; in the data, active means inhibition above about 17%; inactive means the rest.

For CCOc1ccc(-n2c(-c3ccccc3)c[n+]3c2CCCCC3)cc1 the results were NPY2 pot ag 11.6, S1P4 antagonist -15.7, NPY-Y1 PAM-ag -36.1, S1P4 agonist -0.1, NPY-Y1 antag 24.3*, NPY Y2 blocker 14.7, NPY-Y1 ant conf 13.7 and NPY2 antag ctr 17.1*.
For CC(C)c1ccc(/C=N/NC(=O)c2cccc(S(=O)(=O)N3CCOCC3)c2)cc1 the results were NPY2 pot ag -2.8, S1P4 antagonist -3.4, NPY-Y1 PAM-ag 3.1, S1P4 agonist 0.2 and NPY-Y1 antag -5.2.
CN1C(=O)C(CCC(=O)O)NC1=S (configuration not stated) was read as NPY2 pot ag -7.1, S1P4 antagonist -6.1, NPY-Y1 PAM-ag 11.7 and S1P4 agonist -0.7.
O=C(CSc1nnc(COc2ccccc2)n1Cc1ccco1)c1ccc(F)cc1 was read as NPY2 pot ag -19.7, S1P4 antagonist 8.9, NPY-Y1 PAM-ag -19.8, S1P4 agonist 0.5, NPY-Y1 antag 20.2*, NPY Y2 blocker 16.5, NPY-Y1 ant conf 4.0 and NPY2 antag ctr 6.6.
Cc1ccsc1CNC12CC3CC(CC(C3)C1)C2 was read as NPY2 pot ag 8.1, S1P4 antagonist -17.0, NPY-Y1 PAM-ag 9.4, S1P4 agonist -0.1 and NPY-Y1 antag 5.7.
For Cc1ccc(OCC(O)Cn2c(=N)n(CCN3CCOCC3)c3ccccc32)cc1 (configuration not stated) the results were NPY2 pot ag -0.7, S1P4 antagonist 3.9, NPY-Y1 PAM-ag 2.5, S1P4 agonist 1.4, NPY-Y1 antag 16.8 and NPY Y2 blocker 4.8.
Screening CCOc1ccc2cc(S(=O)(=O)n3ccnc3C)ccc2c1 returned NPY2 pot ag -16.9, S1P4 antagonist -6.8, NPY-Y1 PAM-ag 0.1, S1P4 agonist 0.2, NPY-Y1 antag 9.5 and NPY Y2 blocker 5.0.
For Clc1ccc(CNc2nc(CN3CCOCC3)nc3scc(-c4ccccc4)c23)cc1 the results were NPY2 pot ag -22.7, S1P4 antagonist -13.1, NPY-Y1 PAM-ag -42.6, S1P4 agonist -0.3, NPY-Y1 antag 22.3*, NPY Y2 blocker 13.4, NPY-Y1 ant conf 21.7* and NPY2 antag ctr 18.2*.
O=C(COc1ccc2ccccc2c1)NCCc1ccc2c(c1)OCCO2 was read as NPY2 pot ag -9.9, S1P4 antagonist -4.2, NPY-Y1 PAM-ag -52.5, S1P4 agonist 0.5, NPY-Y1 antag 24.6*, NPY Y2 blocker 15.8, NPY-Y1 ant conf 17.3 and NPY2 antag ctr 11.3.
`CC(C)(C)c1cc(C(=O)NNC(=O)c2ccc(Cl)cc2)no1` gave NPY2 pot ag 7.5, S1P4 antagonist 17.4, NPY-Y1 PAM-ag -2.0 and S1P4 agonist -1.0.
For COc1ccccc1NC(=O)COc1ccc(Br)cc1CNCCCN1CCOCC1 the results were NPY2 pot ag -3.9, S1P4 antagonist 2.9, NPY-Y1 PAM-ag -11.4, S1P4 agonist -2.1, NPY-Y1 antag 22.2*, NPY-Y1 ant conf 11.9 and NPY2 antag ctr 14.7.
Screening O=C(c1ccco1)N1CCN(C(c2ccc(Cl)cc2)c2nnnn2Cc2ccccc2)CC1 (configuration not stated) returned NPY2 pot ag 4.1, S1P4 antagonist 0.1, NPY-Y1 PAM-ag -21.7, S1P4 agonist -1.6, NPY-Y1 antag 21.1*, NPY Y2 blocker 0.1, NPY-Y1 ant conf 0.0 and NPY2 antag ctr 1.2.
`O=C(CC(NC(=O)c1ccccc1)c1ccccc1)Nc1cccc2ccccc12` (configuration not stated) gave NPY2 pot ag 0.7, S1P4 antagonist -25.2, NPY-Y1 PAM-ag -3.4, S1P4 agonist 2.0, NPY-Y1 antag 9.7 and NPY Y2 blocker 6.4.
For Nc1nc(N2CCN(C/C=C/c3ccccc3)CC2)nc2ccccc12 the results were NPY2 pot ag 10.6, S1P4 antagonist 3.9, NPY-Y1 PAM-ag -22.3, S1P4 agonist 1.2, NPY-Y1 antag 21.9*, NPY Y2 blocker 8.6, NPY-Y1 ant conf 15.2 and NPY2 antag ctr 3.1.
For COC(=O)c1c(NC(=O)C2COc3ccccc3O2)sc2c1CCN(Cc1ccccc1)C2 (configuration not stated) the results were NPY2 pot ag -28.3, S1P4 antagonist -8.7, NPY-Y1 PAM-ag -17.3, S1P4 agonist 1.0, NPY-Y1 antag 21.8*, NPY Y2 blocker 14.8, NPY-Y1 ant conf 30.8* and NPY2 antag ctr 24.1*.
Screening CCOc1ccc(C(=O)NCCCN2CCOCC2)cc1OCC returned NPY2 pot ag -4.3, S1P4 antagonist -4.1, NPY-Y1 PAM-ag -12.4, S1P4 agonist -1.9 and NPY-Y1 antag 2.7.
COC(=O)c1cc(S(=O)(=O)NCc2ccc(S(N)(=O)=O)cc2)oc1C was read as NPY2 pot ag -6.2, S1P4 antagonist 1.1, NPY-Y1 PAM-ag 13.1 and S1P4 agonist 0.7.
Screening COc1ccc(/C=N/OC(=O)Nc2ccccc2OC)cc1 returned NPY2 pot ag -15.5, S1P4 antagonist -9.9, NPY-Y1 PAM-ag -17.3, S1P4 agonist -0.2, NPY-Y1 antag 21.9*, NPY-Y1 ant conf 5.7 and NPY2 antag ctr 11.9.
CN(C)Cc1cc(CCNC(=O)c2ccc(Cl)cc2)ccc1O was read as NPY2 pot ag 4.9, S1P4 antagonist -3.0, NPY-Y1 PAM-ag -11.2, S1P4 agonist 0.1, NPY-Y1 antag 21.5*, NPY Y2 blocker 2.0, NPY-Y1 ant conf -1.4 and NPY2 antag ctr 2.4.
COCCNc1nc2nonc2nc1N(C)Cc1cccc2cnccc12 was read as NPY2 pot ag -7.9, S1P4 antagonist 5.6, NPY-Y1 PAM-ag 0.7, S1P4 agonist 0.2, NPY-Y1 antag 27.3*, NPY-Y1 ant conf 2.5 and NPY2 antag ctr 1.4.
Screening CCOC(=O)c1c(C)n(-c2ccc(C)cc2)c2ccc(OCC(O)CN3CCN(C)CC3)cc12 (configuration not stated) returned NPY2 pot ag -46.7, S1P4 antagonist -19.0, NPY-Y1 PAM-ag -57.4, S1P4 agonist -0.2, NPY-Y1 antag 47.4*, NPY-Y1 ant conf 25.4* and NPY2 antag ctr 46.6*.
`O=C(O)CCn1c(=S)n(CCC(=O)O)c2ccccc21` gave NPY2 pot ag 8.4, S1P4 antagonist 9.8, NPY-Y1 PAM-ag -2.6 and S1P4 agonist -0.9.
Screening CCOc1cccc2sc(Cl)nc12 returned NPY2 pot ag 9.8, S1P4 antagonist -8.3, NPY-Y1 PAM-ag -3.9, S1P4 agonist 1.9 and NPY-Y1 antag -0.9.
